ChEMBL document CHEMBL1165938, “An isoaurone and other constituents from Trichosanthes kirilowii seeds inhibit hypoxia-inducible factor-1 and nuclear factor-kappaB” (J Nat Prod, 2010)

How the values were obtained:
[1] = Cytotoxicity against human Hep3B cells after 24 hrs by MTT assay; assay type: cell-based; conditions: hep 3b2, 24 h
[2] = Inhibition of NF-kappaB activity in human HeLa cells by SEAP reporter assay; assay type: cell-based
Procedure, shortened: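 HeLa cells grown in DMEM with 10% FBS and penicillin/streptomycin at 37 °C, 5% CO2. NF-κB activity read by a secreted alkaline phosphatase (SEAP) reporter, with celastrol as positive control. Values are IC50s, mean ± SD from three experiments.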

[3] = target: Hypoxia-inducible factor 1-alpha (Homo sapiens, UniProt Q16665); assay: Inhibition of hypoxia-induced HIF1alpha protein accumulation in human Hep3B cells treated for 30 mins measured after 12 hrs by Western blot analysis; assay type: functional, cell-based, Hep 3B2; conditions: for inhibition: Hep 3B2
Procedure, shortened: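 Hep3B cells (DMEM, 10% FBS, 37 °C) were pretreated with a range of compound concentrations for 30 min, then kept 12 h under normoxia or hypoxia (1% O2, 94% N2, 5% CO2, 37 °C). HIF-1α was detected by western blot with a mouse monoclonal anti-HIF-1α antibody. Topoisomerase-1 was probed as the loading control.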

[4] = system: Hep 3B2; assay: Inhibition of hypoxia-induced VEGF protein secretion in human Hep3B cells after 16 hrs by ELISA; assay type: functional, cell-based
Procedure, shortened: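 Hep3B cells were seeded at 2 × 10^5 per well and exposed to a range of concentrations for 16 h under normoxia or hypoxia (1% O2, 5% CO2, 37 °C). VEGF in the culture supernatant was quantified with a DuoSet sandwich ELISA. 17-DMAG served as positive control. IC50s are mean ± SD from three experiments.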

[5] = Inhibition of hypoxia-induced HIF1alpha protein accumulation in human Hep3B cells treated for 30 mins measured after 12 hrs by Western blot analysis; conditions: hep 3b2

Structure (SMILES)	Activity [1]	IC50 [2] [nM]	IC50 [3] [nM]	inhibition [3]	IC50 [4] [nM]	IC50 [5] [nM]
COc1cc(/C=C/c2ccc(OC)c(O)c2)oc(=O)c1	Non-toxic	400	810	Dose-dependent effect	1040	–
COc1cc(O)cc2c1/C(=C\c1ccc(O)cc1)C(=O)O2	Non-toxic	560	690	Dose-dependent effect	930	–
CO[C@H]1/C=C\C=C(/C)C(=O)NC2=CC(=O)C(NCCN(C)C)=C(C[C@@H](C)C[C@H](OC)[C@H](O)[C@@H](C)/C=C(\C)[C@@H]1OC(N)=O)C2=O [ALVESPIMYCIN]	–	–	–	–	–	57
CC1=CC(=O)CC(C)(C)[C@@]1(O)/C=C/[C@@H](C)O [BLUMENOL A]	Non-toxic	12300	15800	–	26200	–
CC1=C(O)C(=O)C=C2C1=CC=C1[C@@]2(C)CC[C@@]2(C)[C@@H]3C[C@](C)(C(=O)O)CC[C@]3(C)CC[C@]12C [CELASTROL]	–	150	–	–	–	–
CC(=O)OC(C)(C)/C=C/C(=O)[C@](C)(O)[C@H]1[C@H](O)C[C@@]2(C)[C@@H]3CC=C4[C@@H](C[C@H](O)C(=O)C4(C)C)[C@]3(C)C(=O)C[C@]12C [CUCURBITACIN B]	Non-toxic	–	270	–	–	–
CC(=O)OC(C)(C)/C=C/C(=O)[C@](C)(O)[C@H]1[C@H](O)C[C@@]2(C)[C@@H]3CC=C4[C@H](C[C@H](O)C(=O)C4(C)C)[C@]3(C)C(=O)C[C@]12C [CUCURBITACIN B]	–	61	–	Dose-dependent effect	310	–
